Experimental data published in article PMC5148661 (ACS infectious diseases, 2016).
Like-named read-outs stand apart in the source and are kept apart here.

Experiments:
[1] = pharmacokinetics after IV and oral dosing; format: in vivo, dogs; details: dog, plasma, 1 mg/kg
Method in brief: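 Single IV and oral doses were given. Mice and rats received about 2 mg/kg IV and 5–50 mg/kg orally, with blood sampled over 30–48 h from 2 mice per time point or 2 rats. Dogs received 1 mg/kg by each route (n=3). Plasma was separated by centrifugation and assayed by LC/MS, and parameters were derived non-compartmentally.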

Mouse DHODH = Mouse DHODH (Mus musculus, UniProt O35435); assay: DHODH inhibition, DCIP-based assay; format: biochemical
[2] = system: P. falciparum field isolates; assay: ex vivo 48 h schizont maturation assay; format: cell-based; details: Plasmodium falciparum, read-out: unbound EC50
Method in brief: (§1)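 Field isolates came from patients at malaria clinics in Timika, Papua, Indonesia, and were tested in a 48 h schizont maturation assay adapted from the WHO microtest at 2% hematocrit. P. falciparum was run in RPMI 1640 with 10% AB+ human serum. P. vivax was run in McCoy's 5A with 20% AB+ human serum.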

P. vivax field isolates = assay: ex vivo 48 h schizont maturation assay; format: cell-based
Method in brief: as §1

[3] = system: P. falciparum Dd2 isolates selected for resistance to DSM265; assay: activity on DSM265-selected resistant lines; format: cell-based; details: G181C PfDHODH mutant line and 3-fold DHODH gene amplification line
Minipig DHODH = Minipig DHODH (Sus scrofa, UniProt F1S3B0); assay: DHODH inhibition, DCIP-based assay; format: biochemical
CYP isoforms = assay: cytochrome P450 inhibition, other isoforms and time-dependent inhibition; format: in vitro ADME; details: 20 μM
Method in brief: (§2)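 Reversible inhibition of human CYP isoforms tested with isoform-specific probe substrates. Time-dependent (mechanism-based) inhibition was also assessed.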

[4] = system: CYP isoforms (all isoforms tested); assay: as above; format: in vitro ADME
Method in brief: as §2

P. vivax DHODH = P. vivax DHODH (Plasmodium vivax, UniProt A5K1N1); assay: DHODH inhibition, DCIP-based assay; format: biochemical
[5] = metabolic stability in liver microsomes; format: in vitro ADME; details: dog
P. falciparum 3D7 = assay: whole cell P. falciparum 3D7 blood stage 72 h assay, albumax media; format: cell-based; details: for EC50: Plasmodium falciparum, 3D7, 72 h
[6] = metabolic stability in liver microsomes; format: in vitro ADME; details: human
[7] = solubility by equilibration in physiologically-relevant media; format: physicochemical
Rabbit DHODH = Rabbit DHODH (Oryctolagus cuniculus, UniProt G1SWF3); assay: DHODH inhibition, DCIP-based assay; format: biochemical
[8] = system: P. falciparum field isolates; assay: P. falciparum clinical isolates; format: cell-based; details: Plasmodium falciparum, 72 h, read-out: unbound EC50

Sequence of Mouse DHODH (O35435 whole entry): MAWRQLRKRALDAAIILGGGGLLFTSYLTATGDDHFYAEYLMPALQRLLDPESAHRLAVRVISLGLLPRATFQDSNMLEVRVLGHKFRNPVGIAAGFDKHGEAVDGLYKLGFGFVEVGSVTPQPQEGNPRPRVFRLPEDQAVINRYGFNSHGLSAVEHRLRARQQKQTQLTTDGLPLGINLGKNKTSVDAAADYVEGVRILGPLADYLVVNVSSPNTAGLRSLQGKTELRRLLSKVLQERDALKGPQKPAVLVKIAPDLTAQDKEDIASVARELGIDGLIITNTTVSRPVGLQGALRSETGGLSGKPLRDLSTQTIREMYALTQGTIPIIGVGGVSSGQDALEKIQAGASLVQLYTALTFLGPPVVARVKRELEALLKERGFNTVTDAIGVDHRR
Sequence of P. vivax DHODH (A5K1N1 160-572): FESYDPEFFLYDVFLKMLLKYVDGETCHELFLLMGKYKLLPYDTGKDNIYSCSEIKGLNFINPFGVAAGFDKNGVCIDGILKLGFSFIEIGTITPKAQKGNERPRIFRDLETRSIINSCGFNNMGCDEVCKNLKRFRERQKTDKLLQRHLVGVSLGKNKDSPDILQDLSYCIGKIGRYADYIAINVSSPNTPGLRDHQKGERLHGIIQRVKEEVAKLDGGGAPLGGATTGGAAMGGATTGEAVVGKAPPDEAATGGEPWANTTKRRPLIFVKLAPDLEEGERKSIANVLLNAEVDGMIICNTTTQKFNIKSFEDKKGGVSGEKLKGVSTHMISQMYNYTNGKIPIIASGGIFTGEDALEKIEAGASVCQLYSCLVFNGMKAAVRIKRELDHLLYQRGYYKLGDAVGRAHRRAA
Sequence of Minipig DHODH (F1S3B0 1-395): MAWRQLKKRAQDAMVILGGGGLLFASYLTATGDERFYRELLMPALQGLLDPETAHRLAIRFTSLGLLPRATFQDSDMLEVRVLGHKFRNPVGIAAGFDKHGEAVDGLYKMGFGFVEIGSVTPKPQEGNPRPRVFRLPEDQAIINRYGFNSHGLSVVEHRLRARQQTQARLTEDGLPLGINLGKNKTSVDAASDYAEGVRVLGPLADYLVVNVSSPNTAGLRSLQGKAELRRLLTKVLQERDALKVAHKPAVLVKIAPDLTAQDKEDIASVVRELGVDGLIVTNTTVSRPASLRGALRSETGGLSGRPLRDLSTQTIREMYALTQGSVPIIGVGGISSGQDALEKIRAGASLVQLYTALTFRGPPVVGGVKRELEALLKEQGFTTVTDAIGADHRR
Sequence of Rabbit DHODH (G1SWF3 1-395): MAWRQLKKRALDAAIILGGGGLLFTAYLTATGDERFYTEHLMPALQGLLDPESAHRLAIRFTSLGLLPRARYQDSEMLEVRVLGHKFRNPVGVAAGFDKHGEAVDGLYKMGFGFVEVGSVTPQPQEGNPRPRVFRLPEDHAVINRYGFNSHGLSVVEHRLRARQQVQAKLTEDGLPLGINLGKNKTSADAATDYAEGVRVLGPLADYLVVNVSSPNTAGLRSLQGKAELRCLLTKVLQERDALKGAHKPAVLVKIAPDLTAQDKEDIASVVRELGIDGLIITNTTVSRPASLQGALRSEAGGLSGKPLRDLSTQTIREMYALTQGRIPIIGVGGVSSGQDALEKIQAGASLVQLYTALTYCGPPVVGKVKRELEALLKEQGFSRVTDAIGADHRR

Cc1cc(Nc2ccc(C(F)(F)F)nc2)n2nc(C(C)(F)F)nc2n1 [DSM421, 2-(1,1-Difluoroethyl)-5-methyl-N-(6-(trifluoromethyl)pyridin-3-yl)-[1,2,4]triazolo[1,5-a]pyrimidin-7-amine]
half-life [1]: 15 to 18 h | CLint scaled ([1]; intravenous): 4.5 mL/min/kg | Vd ([1]; iv): 0.8 L/kg | clearance ([1]; iv): 0.5 mL/min/kg | Tmax ([1]; po): 4 h | bioavailability ([1]; po): ~100% | IC50 (Mouse DHODH): 18000 nM | fold reduction of inhibitory activity in comparison to DSM265 (Mouse DHODH; rodent (mouse) enzyme): 10 fold | EC50 [2]: 23 nM | sensitivity of P. vivax versus P. falciparum field isolates (P. vivax field isolates): equivalent activity towards both species | cross resistance on DSM265-resistant Dd2 lines [3]: shares cross resistance with DSM265 | IC50 (Minipig DHODH): > 100000 nM | inhibition of the other CYP isoforms (CYP isoforms): no measurable inhibition | IC50 [4]: > 20000 nM | IC50 (P. vivax DHODH): 94 nM | fold lower activity (higher IC50) on P. vivax DHODH than PfDHODH (P. vivax DHODH): 2 fold | microsomal CLint at 1 μM [5]: < 7 µL/min/mg | fold less potent than DSM265 against P. falciparum 3D7 parasites (P. falciparum 3D7): 3 fold | fold lower intrinsic potency than DSM265 based on unbound concentrations (P. falciparum 3D7; 48 and 72 h in vitro assays): 10 fold | EC50 (P. falciparum 3D7; read-out: Pf3D7 EC50): 14 nM | EC50 (P. falciparum 3D7; read-out: unbound EC50): 7 nM | microsomal CLint at 1 μM [6]: < 7 µL/min/mg | fold more soluble than DSM265 [7]: 6-80 fold | IC50 (Rabbit DHODH): > 100000 nM | EC50 [8]: 12 nM
